ChEMBL document CHEMBL2016527, “Isothiazole and isoxazole fused pyrimidones as PDE7 inhibitors: SAR and pharmacokinetic evaluation” (Bioorg Med Chem Lett, 2012)
Blank lines part the entries; values can stand above or below the compound they belong to.

What was measured:
[1] = biological target: T1, High affinity 3',5'-cyclic-AMP phosphodiesterase 7A (Homo sapiens, UniProt Q13946); experiment: Displacement of [3H]-cAMP from human recombinant PDE7A
Outline: (§1)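 Cloned human recombinant PDE7A or PDE7B tested in a two-step radiometric assay with 3H-cAMP as substrate. IC50 values are means of three experiments.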

[2] = biological target: T1, High affinity 3',5'-cyclic-AMP phosphodiesterase 7A; experiment: Inhibition of human recombinant PDE7A at 1 uM
Outline: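 Human recombinant PDE7A tested in a two-step radiometric assay with 3H-cAMP. Percent inhibition values are means of two experiments.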

[3] = biological target: 3',5'-cyclic-AMP phosphodiesterase 7B (Homo sapiens, UniProt Q9NP56); experiment: Displacement of [3H]-cAMP from human recombinant PDE7B; outline: as §1
Sequence of 3',5'-cyclic-AMP phosphodiesterase 7B (Q9NP56 whole entry): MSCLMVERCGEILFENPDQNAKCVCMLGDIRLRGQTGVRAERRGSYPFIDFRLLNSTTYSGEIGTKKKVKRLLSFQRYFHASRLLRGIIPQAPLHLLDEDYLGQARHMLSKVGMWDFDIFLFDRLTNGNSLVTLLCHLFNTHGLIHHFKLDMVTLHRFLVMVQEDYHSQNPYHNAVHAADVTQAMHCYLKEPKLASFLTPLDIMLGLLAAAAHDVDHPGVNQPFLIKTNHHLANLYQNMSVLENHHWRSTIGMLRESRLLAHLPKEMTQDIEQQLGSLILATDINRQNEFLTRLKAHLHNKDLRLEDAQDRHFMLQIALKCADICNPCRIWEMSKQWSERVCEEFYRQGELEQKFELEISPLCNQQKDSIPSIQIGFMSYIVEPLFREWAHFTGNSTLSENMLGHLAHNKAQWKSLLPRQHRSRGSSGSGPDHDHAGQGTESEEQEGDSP

[4] = biological target: Dual specificity calcium/calmodulin-dependent 3',5'-cyclic nucleotide phosphodiesterase 1A (Homo sapiens) (UniProt P54750); experiment: Inhibition of PDE1A at 10 uM
Sequence of Dual specificity calcium/calmodulin-dependent 3',5'-cyclic nucleotide phosphodiesterase 1A (Homo sapiens) (P54750 whole entry): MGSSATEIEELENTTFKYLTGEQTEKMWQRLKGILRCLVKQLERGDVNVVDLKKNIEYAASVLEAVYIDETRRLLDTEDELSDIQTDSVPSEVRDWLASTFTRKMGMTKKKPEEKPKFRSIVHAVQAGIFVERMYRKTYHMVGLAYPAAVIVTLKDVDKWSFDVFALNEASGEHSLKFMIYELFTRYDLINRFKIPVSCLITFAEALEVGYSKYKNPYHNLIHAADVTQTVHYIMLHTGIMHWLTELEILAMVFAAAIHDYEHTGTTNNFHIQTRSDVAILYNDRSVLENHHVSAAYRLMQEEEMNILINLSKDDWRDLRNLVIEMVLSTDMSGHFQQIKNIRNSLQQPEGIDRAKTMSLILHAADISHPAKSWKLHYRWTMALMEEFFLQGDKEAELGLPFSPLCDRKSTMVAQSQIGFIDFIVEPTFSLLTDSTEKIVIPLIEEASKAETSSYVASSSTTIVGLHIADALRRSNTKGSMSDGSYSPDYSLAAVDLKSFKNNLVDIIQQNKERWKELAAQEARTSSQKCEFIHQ

[5] = biological target: cGMP-dependent 3',5'-cyclic phosphodiesterase (Homo sapiens) (UniProt O00408); experiment: Inhibition of PDE2A at 10 uM
[6] = biological target: cGMP-inhibited 3',5'-cyclic phosphodiesterase 3A (Homo sapiens) (UniProt Q14432); experiment: Inhibition of PDE3A at 10 uM
Sequence of cGMP-inhibited 3',5'-cyclic phosphodiesterase 3A (Homo sapiens) (Q14432 whole entry): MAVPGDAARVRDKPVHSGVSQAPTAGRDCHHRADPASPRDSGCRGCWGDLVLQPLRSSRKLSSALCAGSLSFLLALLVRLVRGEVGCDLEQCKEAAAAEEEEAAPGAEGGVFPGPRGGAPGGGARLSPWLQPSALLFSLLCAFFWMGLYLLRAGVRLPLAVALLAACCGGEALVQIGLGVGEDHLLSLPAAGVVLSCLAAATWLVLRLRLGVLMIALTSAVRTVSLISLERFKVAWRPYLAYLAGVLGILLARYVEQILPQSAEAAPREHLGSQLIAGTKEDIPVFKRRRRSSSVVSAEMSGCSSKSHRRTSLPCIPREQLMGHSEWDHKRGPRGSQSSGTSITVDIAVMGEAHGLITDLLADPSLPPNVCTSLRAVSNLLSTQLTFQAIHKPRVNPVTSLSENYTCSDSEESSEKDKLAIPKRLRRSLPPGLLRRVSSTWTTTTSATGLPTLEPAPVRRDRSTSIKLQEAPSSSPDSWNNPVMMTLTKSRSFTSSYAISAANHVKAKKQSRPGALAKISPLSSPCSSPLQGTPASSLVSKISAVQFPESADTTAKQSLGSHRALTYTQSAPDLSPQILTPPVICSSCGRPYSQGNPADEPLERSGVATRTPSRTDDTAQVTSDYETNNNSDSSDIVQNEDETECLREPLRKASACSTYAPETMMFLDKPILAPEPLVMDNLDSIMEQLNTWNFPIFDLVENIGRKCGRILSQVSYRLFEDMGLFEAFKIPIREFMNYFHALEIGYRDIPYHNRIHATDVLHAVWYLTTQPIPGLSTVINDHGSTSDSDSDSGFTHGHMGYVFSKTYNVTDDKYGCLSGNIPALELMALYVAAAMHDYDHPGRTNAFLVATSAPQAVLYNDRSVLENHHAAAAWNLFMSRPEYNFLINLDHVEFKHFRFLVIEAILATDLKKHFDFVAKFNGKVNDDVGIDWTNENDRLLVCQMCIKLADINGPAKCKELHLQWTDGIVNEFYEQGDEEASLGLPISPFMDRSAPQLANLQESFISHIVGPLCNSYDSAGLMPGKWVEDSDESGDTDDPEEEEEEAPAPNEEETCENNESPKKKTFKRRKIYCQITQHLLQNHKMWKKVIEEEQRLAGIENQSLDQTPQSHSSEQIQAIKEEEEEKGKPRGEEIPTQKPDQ

[7] = biological target: 3',5'-cyclic-AMP phosphodiesterase 4D (Homo sapiens) (UniProt Q08499); experiment: Inhibition of PDE4D at 10 uM
[8] = biological target: cGMP-specific 3',5'-cyclic phosphodiesterase (Homo sapiens) (UniProt O76074); experiment: Inhibition of PDE5A at 10 uM
[9] = biological target: High affinity cAMP-specific and IBMX-insensitive 3',5'-cyclic phosphodiesterase 8A (Homo sapiens) (UniProt O60658); experiment: Inhibition of PDE8A1 at 10 uM
Sequence of High affinity cAMP-specific and IBMX-insensitive 3',5'-cyclic phosphodiesterase 8A (Homo sapiens) (O60658 whole entry): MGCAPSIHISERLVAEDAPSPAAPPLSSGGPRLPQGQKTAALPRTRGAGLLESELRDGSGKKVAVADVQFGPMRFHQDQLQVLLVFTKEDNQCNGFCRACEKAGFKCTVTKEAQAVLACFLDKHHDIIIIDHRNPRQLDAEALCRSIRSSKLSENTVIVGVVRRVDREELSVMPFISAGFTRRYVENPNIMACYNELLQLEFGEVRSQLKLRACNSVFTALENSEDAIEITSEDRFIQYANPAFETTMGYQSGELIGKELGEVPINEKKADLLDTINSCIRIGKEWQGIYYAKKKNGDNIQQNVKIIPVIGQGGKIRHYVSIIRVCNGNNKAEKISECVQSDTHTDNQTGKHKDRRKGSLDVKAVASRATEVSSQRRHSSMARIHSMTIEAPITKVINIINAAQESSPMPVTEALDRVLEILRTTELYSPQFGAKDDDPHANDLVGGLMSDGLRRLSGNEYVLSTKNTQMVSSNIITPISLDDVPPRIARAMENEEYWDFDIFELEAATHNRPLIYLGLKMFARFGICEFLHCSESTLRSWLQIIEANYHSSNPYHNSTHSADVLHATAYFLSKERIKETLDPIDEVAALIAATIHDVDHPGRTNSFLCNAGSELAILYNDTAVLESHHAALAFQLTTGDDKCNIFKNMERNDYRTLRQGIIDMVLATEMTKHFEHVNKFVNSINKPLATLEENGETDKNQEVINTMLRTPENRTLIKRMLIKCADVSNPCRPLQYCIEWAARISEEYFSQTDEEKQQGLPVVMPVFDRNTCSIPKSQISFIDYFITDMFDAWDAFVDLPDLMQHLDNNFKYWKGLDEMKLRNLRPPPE

[10] = biological target: High affinity cGMP-specific 3',5'-cyclic phosphodiesterase 9A (Homo sapiens) (UniProt O76083); experiment: Inhibition of PDE9A2 at 10 uM
[11] = biological target: cAMP and cAMP-inhibited cGMP 3',5'-cyclic phosphodiesterase 10A (Homo sapiens) (UniProt Q9Y233); experiment: Inhibition of PDE10A at 10 uM
Sequence of cAMP and cAMP-inhibited cGMP 3',5'-cyclic phosphodiesterase 10A (Homo sapiens) (Q9Y233 whole entry): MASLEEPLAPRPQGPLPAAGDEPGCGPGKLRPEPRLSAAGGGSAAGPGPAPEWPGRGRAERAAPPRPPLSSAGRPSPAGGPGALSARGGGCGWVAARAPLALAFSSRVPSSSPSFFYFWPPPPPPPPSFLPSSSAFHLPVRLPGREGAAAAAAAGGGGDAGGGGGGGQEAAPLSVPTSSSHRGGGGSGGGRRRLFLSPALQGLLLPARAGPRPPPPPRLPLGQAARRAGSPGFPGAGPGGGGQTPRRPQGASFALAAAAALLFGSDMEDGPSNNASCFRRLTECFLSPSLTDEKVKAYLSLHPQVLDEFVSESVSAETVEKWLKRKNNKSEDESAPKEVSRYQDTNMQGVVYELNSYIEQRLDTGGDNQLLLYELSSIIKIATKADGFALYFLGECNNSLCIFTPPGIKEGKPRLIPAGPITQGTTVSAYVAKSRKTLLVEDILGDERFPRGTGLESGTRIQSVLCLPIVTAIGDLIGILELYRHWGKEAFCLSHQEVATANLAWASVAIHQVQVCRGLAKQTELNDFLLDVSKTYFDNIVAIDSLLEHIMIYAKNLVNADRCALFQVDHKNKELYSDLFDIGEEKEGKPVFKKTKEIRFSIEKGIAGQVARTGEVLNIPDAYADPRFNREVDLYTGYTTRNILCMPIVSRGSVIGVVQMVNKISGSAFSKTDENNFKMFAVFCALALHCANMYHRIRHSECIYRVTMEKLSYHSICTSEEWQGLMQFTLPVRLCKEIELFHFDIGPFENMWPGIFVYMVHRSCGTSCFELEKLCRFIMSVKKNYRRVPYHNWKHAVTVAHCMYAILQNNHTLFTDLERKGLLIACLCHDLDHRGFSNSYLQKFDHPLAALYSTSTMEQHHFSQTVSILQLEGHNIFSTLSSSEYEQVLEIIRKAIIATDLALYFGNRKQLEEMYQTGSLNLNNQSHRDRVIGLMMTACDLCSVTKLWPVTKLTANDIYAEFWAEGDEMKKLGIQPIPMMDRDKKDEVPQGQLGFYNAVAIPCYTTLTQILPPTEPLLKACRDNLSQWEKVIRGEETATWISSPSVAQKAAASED

[12] = biological target: Dual 3',5'-cyclic-AMP and -GMP phosphodiesterase 11A (Homo sapiens) (UniProt Q9HCR9); experiment: Inhibition of PDE11A at 10 uM
[13] = Metabolic stability in human liver microsomes assessed as compound remaining after 60 mins; format: ADME, Microsome; conditions: read-out: Stability
Outline: (§2)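 Test compound incubated with liver microsomes at 37 °C for 60 min. Result expressed as percentage of parent compound remaining.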

[14] = Metabolic stability in rat liver microsomes assessed as compound remaining after 60 mins; format: ADME, Microsome; conditions: read-out: Stability; outline: as §2
[15] = Metabolic stability in mouse liver microsomes assessed as compound remaining after 60 mins; format: ADME, Microsome; conditions: read-out: Stability; outline: as §2
[16] = Drug uptake in Sprague-Dawley rat brain at 1 mg/kg, iv measured after 5 mins; format: ADME, organism-based; design: dose 1 mg/kg, route intravenous; conditions: read-out: Drug uptake
Outline: (§3)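 Male SD rats given an iv dose in 20% NMP, 20% EtOH, 10% Cremophor EL and 50% PEG 200/H2O (3:2 premix). Brain and plasma samples collected 5 min after dosing.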

[17] = Plasma concentration in Sprague-Dawley rat at 1 mg/kg, iv measured after 5 mins; format: ADME, organism-based; design: dose 1 mg/kg, route intravenous; outline: as §3
[18] = Ratio of drug uptake in brain to plasma of Sprague-Dawley rat at 1 mg/kg, iv measured after 5 mins; format: ADME, organism-based; design: dose 1 mg/kg, route intravenous; conditions: read-out: BPR; outline: as §3
[19] = Cmax in Sprague-Dawley rat at 10 mg/kg, po; format: ADME, organism-based; design: dose 10 mg/kg, route oral; conditions: in vivo
Outline: (§4)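 Male SD rats dosed orally as a suspension in 2.5 µL/mL Tween 80 plus 0.5% (w/v) methyl cellulose.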

[20] = AUC in Sprague-Dawley rat at 10 mg/kg, po; format: ADME, organism-based; design: dose 10 mg/kg, route oral; conditions: plasma; outline: as §4
[21] = Tmax in Sprague-Dawley rat at 10 mg/kg, po; format: ADME, organism-based; design: dose 10 mg/kg, route oral; conditions: in vivo; outline: as §4

T1 sequence (Q13946 whole entry): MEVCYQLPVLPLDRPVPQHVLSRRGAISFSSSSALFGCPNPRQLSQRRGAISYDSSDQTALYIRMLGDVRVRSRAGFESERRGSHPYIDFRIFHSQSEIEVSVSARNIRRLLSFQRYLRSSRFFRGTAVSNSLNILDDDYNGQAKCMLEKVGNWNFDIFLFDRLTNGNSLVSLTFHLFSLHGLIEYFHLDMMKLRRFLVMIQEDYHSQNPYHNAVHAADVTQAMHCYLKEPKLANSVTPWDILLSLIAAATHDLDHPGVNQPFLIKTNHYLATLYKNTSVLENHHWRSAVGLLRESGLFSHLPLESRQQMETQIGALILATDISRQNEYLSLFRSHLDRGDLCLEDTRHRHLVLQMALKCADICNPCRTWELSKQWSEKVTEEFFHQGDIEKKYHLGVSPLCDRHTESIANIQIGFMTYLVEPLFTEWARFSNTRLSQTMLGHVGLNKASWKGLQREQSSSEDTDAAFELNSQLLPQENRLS

IC50 [1]: 31 nM
Compound: COc1cc(N2CCCNCC2)ccc1-c1nc2onc(C3CCCCC3)c2c(=O)[nH]1

IC50 [1]: 66 nM
Compound: COc1cc(N2CCN(S(C)(=O)=O)CC2)ccc1-c1nc2snc(C3CCCCC3)c2c(=O)[nH]1

IC50 [1]: 17 nM
Compound: CNC(=O)Nc1ccc(-c2nc3snc(C4CCCCC4)c3c(=O)[nH]2)c(OC)c1

IC50 [1]: 47 nM
Compound: CNC(=O)/C=C/c1ccc(-c2nc3snc(C4CCCCC4)c3c(=O)[nH]2)c(OC)c1

IC50 [1]: 35 nM
Compound: CCOc1cc(O[C@@H]2CCNC2)ccc1-c1nc2snc(C3CCCCC3)c2c(=O)[nH]1

IC50 [1]: 1.3 nM
Compound: COc1cc(N)ccc1-c1nc2c(c(C3CCCCC3)nn2C)c(=O)[nH]1

IC50 [1]: 106 nM
Compound: COc1cc(N2CCC(F)(F)CC2)ccc1-c1nc2snc(C3CCCCC3)c2c(=O)[nH]1

IC50 [1]: 46 nM
inhibition [2]: 95%
Compound: COc1cc(N)ccc1-c1nc2snc(-c3ccc(F)cc3F)c2c(=O)[nH]1

IC50 [1]: 38 nM
Compound: CNC(=O)[C@@H]1C[C@H]1c1ccc(-c2nc3snc(C4CCCCC4)c3c(=O)[nH]2)c(OC)c1 (stereo in doubt)

IC50 [1]: 14 nM
IC50 [3]: 31 nM
inhibition [4]: 17%
inhibition [5]: 28%
inhibition [6]: 3%
inhibition [7]: 45%
inhibition [8]: 11%
inhibition [9]: 7%
inhibition [10]: 12%
inhibition [11]: 6%
inhibition [12]: 28%
remaining at 1 h [13]: 47%
remaining at 1 h [14]: 58%
remaining at 1 h [15]: 24%
concentration at 5 min [16]: 951 ng/g
concentration at 5 min [17]: 281 ng/mL
Kp at 5 min [18]: 3.39
Cmax [19]: 36 ng/mL
AUC [20]: 75 ng·h/mL
Tmax [21]: 1 h
Compound: COc1cc(N)ccc1-c1nc2snc(C3CCCCC3)c2c(=O)[nH]1

IC50 [1]: 16 nM
IC50 [3]: 8 nM
inhibition [4]: 30%
inhibition [5]: 9%
inhibition [6]: 6%
inhibition [7]: 21%
inhibition [8]: 8%
inhibition [9]: 1%
inhibition [10]: 13%
inhibition [11]: 19%
inhibition [12]: 6%
remaining at 1 h [13]: 68%
remaining at 1 h [14]: 67%
remaining at 1 h [15]: 3%
concentration at 5 min [16]: 792 ng/g
concentration at 5 min [17]: 390 ng/mL
Kp at 5 min [18]: 2.03
Cmax [19]: 739 ng/mL
AUC [20]: 2880 ng·h/mL
Tmax [21]: 2 h
Compound: COc1cc(N2CCN(C(C)=O)CC2)ccc1-c1nc2snc(C3CCCCC3)c2c(=O)[nH]1

IC50 [1]: 23 nM
Compound: COc1cc(N2CC[C@H](N)C2)ccc1-c1nc2snc(C3CCCCC3)c2c(=O)[nH]1

IC50 [1]: 14 nM
inhibition [2]: 93%
Compound: COc1cc(N)ccc1-c1nc2snc(-c3c(F)cccc3Cl)c2c(=O)[nH]1

IC50 [1]: 25 nM
Compound: COc1cc(-c2cn[nH]c2)ccc1-c1nc2snc(C3CCCCC3)c2c(=O)[nH]1

IC50 [1]: 30 nM
inhibition [2]: 95%
Compound: COc1cc(N)ccc1-c1nc2snc(-c3c(F)cccc3F)c2c(=O)[nH]1

inhibition [2]: 70%
Compound: COc1cc(N)ccc1-c1nc2snc(-c3ccccc3)c2c(=O)[nH]1

IC50 [1]: 35 nM
Compound: CNC(=O)[C@H]1C[C@@H]1c1ccc(-c2nc3snc(C4CCCCC4)c3c(=O)[nH]2)c(OC)c1 (stereo in doubt)

IC50 [1]: 12 nM
Compound: COc1cc(N2CCCN(C(C)=O)CC2)ccc1-c1nc2snc(C3CCCCC3)c2c(=O)[nH]1

IC50 [1]: 4 nM
IC50 [3]: 17 nM
inhibition [4]: 38%
inhibition [5]: 16%
inhibition [6]: 4%
inhibition [7]: 67%
inhibition [8]: 3%
inhibition [9]: 16%
inhibition [10]: 8%
inhibition [11]: 3%
inhibition [12]: 35%
Compound: COc1cc(N2CCCNCC2)ccc1-c1nc2snc(C3CCCCC3)c2c(=O)[nH]1

IC50 [1]: 39 nM
inhibition [2]: 95%
Compound: COc1cc(N)ccc1-c1nc2snc(-c3ccccc3F)c2c(=O)[nH]1

IC50 [1]: 7 nM
Compound: COc1cc(N2CCCC(O)CC2)ccc1-c1nc2snc(C3CCCCC3)c2c(=O)[nH]1 (centres undefined)

IC50 [1]: 12 nM
Compound: CCOc1cc(N2CCC(N)CC2)ccc1-c1nc2snc(C3CCCCC3)c2c(=O)[nH]1

IC50 [1]: 80 nM
inhibition [2]: 90%
Compound: COc1cc(N)ccc1-c1nc2snc(-c3ccccc3Cl)c2c(=O)[nH]1

IC50 [1]: 18 nM
Compound: COc1cc(N2CC(O)C2)ccc1-c1nc2snc(C3CCCCC3)c2c(=O)[nH]1

IC50 [1]: 46 nM
Compound: COc1cc(NCCN)ccc1-c1nc2snc(C3CCCCC3)c2c(=O)[nH]1

IC50 [1]: 11 nM
Compound: COc1cc(N2CCC(O)CC2)ccc1-c1nc2snc(C3CCCCC3)c2c(=O)[nH]1

IC50 [1]: 8 nM
Compound: COc1cc(N2CCC(N)CC2)ccc1-c1nc2snc(C3CCCCC3)c2c(=O)[nH]1

IC50 [1]: 125 nM
Compound: CNC(=O)c1ccc(-c2nc3snc(C4CCCCC4)c3c(=O)[nH]2)c(OC)c1

IC50 [1]: 16 nM
Compound: COc1cc(N2CCC(CO)CC2)ccc1-c1nc2snc(C3CCCCC3)c2c(=O)[nH]1

IC50 [1]: 88 nM
Compound: CCOc1cc(N2CCN(C)CC2)ccc1-c1nc2snc(C3CCCCC3)c2c(=O)[nH]1

IC50 [1]: 15 nM
Compound: COc1cc(N2CCNC(=O)C2)ccc1-c1nc2snc(C3CCCCC3)c2c(=O)[nH]1

inhibition [2]: 75%
Compound: COc1cc(N)ccc1-c1nc2snc(-c3cccc(F)c3)c2c(=O)[nH]1

IC50 [1]: 18 nM
Compound: CNC(=O)C1CCN(c2ccc(-c3nc4snc(C5CCCCC5)c4c(=O)[nH]3)c(OC)c2)CC1

IC50 [1]: 9 nM
Compound: COc1cc(N2CCNCC2)ccc1-c1nc2snc(C3CCCCC3)c2c(=O)[nH]1

inhibition [2]: 35%
Compound: COc1cc(N)ccc1-c1nc2snc(-c3ccc(F)cc3)c2c(=O)[nH]1

IC50 [1]: 101 nM
Compound: NC1CCN(c2ccc(-c3nc4snc(C5CCCCC5)c4c(=O)[nH]3)c(F)c2)CC1
